Reference: publication PMC9292875 (British Journal of Clinical Pharmacology, 2021)
“And” between values parts separate entries of the source, which are not always exact repeats. Identical values can stand only once.

Legend:
[1] = Plasma pharmacokinetics of capivasertib; type: in vivo, human
[2] = test system: patients with advanced solid malignancies; type: in vivo, human; details: linear mixed-effects model parameter estimate
Summary of the method: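 The model was a prespecified linear mixed-effects structure for placebo-free oncology trials. It regressed baseline-adjusted QTcF on plasma concentration, with random intercept and slope, plus a fixed effect for baseline QTcF centred on the overall baseline mean. Fitting used restricted maximum likelihood, assuming normal random effects and residuals. Only first-dose data were used (503 time-matched points, 180 patients). Fit was checked with goodness-of-fit plots.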

[3] = test system: patients with advanced solid malignancies; test: Exploratory graphical analysis of model assumptions; type: in vivo, human
Summary of the method: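 Before modelling, first-dose paired data were plotted to check four assumptions: no drug effect on heart rate; a suitable HR correction (RR versus uncorrected QT, QTcF and QTcB); no hysteresis (mean ΔQTcF against concentration, joined in time order per dose); and linearity (loess smooth, linear regression, binned means). Sampling was at baseline, 1, 2, 6 and 24 h (escalation/expansion) or at baseline, 2 and 4–6 h (mutation cohorts).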

[4] = test system: patients with advanced solid malignancies; test: Categorical evaluation of QTc, PR and QRS intervals; type: in vivo, human; details: of 180 patients
Summary of the method: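 Patients received single twice-daily-regimen doses of 80–800 mg, either continuous or intermittent. A 12-lead digital ECG was recorded after at least 10 min semi-supine rest. Triplicate tracings were taken about 5 min apart at each time point and averaged, then read centrally. Thresholds were QTc ≥450, ≥480 and ≥500 ms; ΔQTc ≥30 and ≥60 ms; PR ≥200 ms; and QRS ≥110 ms.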

[5] = test system: patients; details: available clinical data; cited from earlier work

NC1(C(=O)N[C@@H](CCO)c2ccc(Cl)cc2)CCN(c2ncnc3[nH]ccc23)CC1 [capivasertib, 4‐amino‐N‐[(1S)‐1‐(4‐chlorophenyl)‐3‐hydroxypropyl]‐1‐(7H‐pyrrolo[2,3‐d]pyrimidin‐4‐yl)piperidine‐4‐carboxamide]
Drug accumulation ([1]; 4 days on/3 days off intermittent schedule): less than twofold | Time at which Cmax was reached after dosing ([1]; after first dose): approximately 2 hours | ɛ Residual variability [2]: 6.452 ms | η0 Random effect for intercept [2]: 5.350 ms | θ0 Intercept [2]: -0.269 ms | θ1 Slope of capivasertib concentration vs ΔQTcF [2]: 0.003 ms/(ng/mL) and 0.00337 ms/(ng/mL) | θ2 Impact of baseline QTcF on ΔQTcF [2]: −0.119 | Time to maximum ΔQTcF ([3]; after administration of first dose): ≤ 2 h | ΔHR (change in heart rate) ([3]; after first dose, small decrease at 1 hour, not dose-dependent): ≤ 10 beats per minute | Time delay between concentration and ΔQTcF (hysteresis plots) ([3]; in vivo): No evidence of a time‐delay | Patients with QRS ≥ 110 ms ([4]; doses from 80 mg to 800 mg): 5.0% | Patients with QTcF ≥ 480 ms ([4]; single doses 80-800 mg): No patients | Patients with ΔQTcF ≥ 60 ms ([4]; single doses 80-800 mg): No patients | Reports of serious cardiac events or ECG changes [5]: no reports of sudden death, torsades de pointes, seizures or electrocardiogram (ECG) changes that were considered serious
